Results as given in ChEMBL document CHEMBL3871264, “Design of a novel thiophene inhibitor of 15-lipoxygenase-1 with both anti-inflammatory and neuroprotective properties” (Eur J Med Chem, 2016).
pIC50: −log10 of the molar value. Active and inactive are the calls of the source. The calls are words filed in the database; no cut-off is given here.

Tests used:
[1] = target: T1, Polyunsaturated fatty acid lipoxygenase ALOX15 (Homo sapiens, UniProt P16050); assay: Inhibition of human 15-LOX-1 assessed as reduction in conversion of linoleic acid to 13(S)-HpODE incubated for 10 mins followed by linoleic acid addition by UV-absorbance analysis
T1 sequence (P16050 whole entry): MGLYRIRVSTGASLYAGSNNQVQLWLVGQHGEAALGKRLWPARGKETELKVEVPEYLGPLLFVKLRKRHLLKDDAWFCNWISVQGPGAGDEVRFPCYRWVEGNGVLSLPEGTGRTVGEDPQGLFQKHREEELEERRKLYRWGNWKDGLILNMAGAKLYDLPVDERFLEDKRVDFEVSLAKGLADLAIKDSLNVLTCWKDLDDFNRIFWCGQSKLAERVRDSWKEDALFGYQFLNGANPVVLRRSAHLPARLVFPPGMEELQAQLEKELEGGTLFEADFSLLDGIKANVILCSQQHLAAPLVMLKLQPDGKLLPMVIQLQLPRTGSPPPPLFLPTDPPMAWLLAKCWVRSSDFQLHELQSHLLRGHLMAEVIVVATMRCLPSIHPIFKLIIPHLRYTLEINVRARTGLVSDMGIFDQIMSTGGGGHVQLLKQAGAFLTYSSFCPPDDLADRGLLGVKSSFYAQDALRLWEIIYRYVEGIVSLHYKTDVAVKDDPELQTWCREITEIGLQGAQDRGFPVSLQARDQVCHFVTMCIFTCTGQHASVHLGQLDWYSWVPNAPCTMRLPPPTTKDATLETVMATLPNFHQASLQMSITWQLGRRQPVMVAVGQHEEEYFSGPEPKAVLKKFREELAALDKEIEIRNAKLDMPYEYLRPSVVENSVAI

[2] = target: T2, Polyunsaturated fatty acid lipoxygenase ALOX15 (Mus musculus) (UniProt P39654); assay: Inhibition of 15-LOX-1 in mouse HT22 cells assessed as protection against glutamate-induced cell impedance at 10 uM incubated up to 8 hrs following glutamate challenge measured up to 20 hrs by real time cell viability assay; assay type: cell-based; conditions: HT-22
T2 sequence (whole entry): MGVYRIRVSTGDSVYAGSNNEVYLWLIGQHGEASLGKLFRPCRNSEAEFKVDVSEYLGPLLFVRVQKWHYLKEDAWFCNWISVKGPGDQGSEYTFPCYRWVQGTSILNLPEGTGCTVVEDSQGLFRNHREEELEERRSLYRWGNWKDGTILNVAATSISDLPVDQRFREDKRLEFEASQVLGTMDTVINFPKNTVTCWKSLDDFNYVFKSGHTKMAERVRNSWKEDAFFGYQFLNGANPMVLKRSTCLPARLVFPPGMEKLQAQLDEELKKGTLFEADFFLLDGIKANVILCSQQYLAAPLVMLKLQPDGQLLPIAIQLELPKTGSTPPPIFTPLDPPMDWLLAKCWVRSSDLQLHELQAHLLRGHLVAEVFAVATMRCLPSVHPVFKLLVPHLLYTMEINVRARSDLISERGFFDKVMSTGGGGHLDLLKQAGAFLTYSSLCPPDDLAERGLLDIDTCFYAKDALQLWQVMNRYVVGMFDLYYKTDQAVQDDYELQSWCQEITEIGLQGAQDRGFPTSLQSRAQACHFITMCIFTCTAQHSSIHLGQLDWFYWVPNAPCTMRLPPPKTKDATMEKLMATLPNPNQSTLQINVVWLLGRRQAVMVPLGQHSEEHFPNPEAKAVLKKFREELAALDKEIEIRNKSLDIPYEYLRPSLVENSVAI
In short: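 HT-22 cells were seeded at 8x10^3 per well, incubated overnight, then given 4 mM glutamate. Inhibitor was either co-applied (1-20 µM; PD146176 at 1 µM) or added at 10 µM 2, 4, 6 or 8 h after glutamate. Impedance was recorded in real time for 16-20 h, with cell index normalized just before glutamate addition.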

With `CCCCNC(=O)c1cc(-c2ccccc2)sc1N` the pIC50 [1] was 4.91 and the inhibition [2] was “Active”.
